For experiment [1], the target named is Cyclin-dependent kinase 11B (Homo sapiens) (UniProt P21127). The experiment can be described thus: Inhibition of CDK11 Lys2 labeling site in human Huh-7 cell lysate at 1 uM by KiNativ Profiling analysis relative to control. Type of experiment: subcellular.
The target in experiment [2] is T1, Serine/threonine-protein kinase D3 (Homo sapiens) (UniProt O94806).
T1 sequence (whole entry): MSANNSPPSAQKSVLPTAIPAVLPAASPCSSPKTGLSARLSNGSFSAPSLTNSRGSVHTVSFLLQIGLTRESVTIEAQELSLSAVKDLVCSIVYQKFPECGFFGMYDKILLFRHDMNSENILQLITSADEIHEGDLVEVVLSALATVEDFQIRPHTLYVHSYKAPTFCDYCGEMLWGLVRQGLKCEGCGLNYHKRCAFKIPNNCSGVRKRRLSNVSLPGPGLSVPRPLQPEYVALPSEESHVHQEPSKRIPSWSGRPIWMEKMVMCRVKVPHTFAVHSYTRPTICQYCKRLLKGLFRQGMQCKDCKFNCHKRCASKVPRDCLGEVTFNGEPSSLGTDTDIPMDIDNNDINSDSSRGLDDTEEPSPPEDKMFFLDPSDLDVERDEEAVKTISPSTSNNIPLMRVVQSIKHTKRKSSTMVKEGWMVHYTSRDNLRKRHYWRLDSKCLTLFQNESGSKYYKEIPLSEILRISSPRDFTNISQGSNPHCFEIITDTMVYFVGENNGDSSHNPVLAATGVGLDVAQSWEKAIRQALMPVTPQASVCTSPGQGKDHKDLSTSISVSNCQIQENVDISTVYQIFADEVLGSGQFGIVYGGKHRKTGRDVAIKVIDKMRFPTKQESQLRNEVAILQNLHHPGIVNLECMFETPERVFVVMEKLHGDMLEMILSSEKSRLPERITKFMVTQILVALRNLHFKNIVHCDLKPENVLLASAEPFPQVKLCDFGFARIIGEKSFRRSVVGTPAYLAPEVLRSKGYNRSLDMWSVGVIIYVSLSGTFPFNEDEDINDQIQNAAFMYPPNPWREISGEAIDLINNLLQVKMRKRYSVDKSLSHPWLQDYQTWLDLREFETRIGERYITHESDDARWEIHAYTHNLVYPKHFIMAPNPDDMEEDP
Description: Inhibition of PKD3 Lys2 labeling site in human Huh-7 cell lysate at 1 uM by KiNativ Profiling analysis relative to control. Type of experiment: subcellular.

Experiment [3] deals with Serine/threonine-protein kinase Nek4 (Homo sapiens) (UniProt P51957). The experiment can be described thus: Inhibition of NEK4 Lys2 labeling site in human Huh-7 cells at 1 uM by KiNativ Profiling analysis relative to control. Type of experiment: cell-based.
The target of experiment [4] is Homeodomain-interacting protein kinase 1 (Homo sapiens) (UniProt Q86Z02). The experiment can be described thus: Inhibition of HIPK1 (unknown origin) at 1 uM by Ambit Kinomescan binding assay relative to control; values are per cent of control.
The subject of experiment [5] is Tyrosine-protein kinase ABL1 (Homo sapiens), P00519 [Q252H]. Description: Inhibition of nonphosphorylated ABL1 Q252H mutant (unknown origin) at 1 uM by Ambit Kinomescan binding assay relative to control.
In experiment [6] the target is Receptor tyrosine-protein kinase erbB-3 (Homo sapiens) (UniProt P21860). The experiment can be described thus: Inhibition of ERBB3 (unknown origin) at 1 uM by Ambit Kinomescan binding assay relative to control.
The target in experiment [7] is Protein kinase C eta type (Homo sapiens) (UniProt P24723). The experiment can be described thus: Inhibition of PRKCH (unknown origin) at 1 uM by Ambit Kinomescan binding assay relative to control; values are per cent of control.
The target in experiment [8] is Serine/threonine-protein kinase Nek5 (Homo sapiens) (UniProt Q6P3R8). The experiment can be described thus: Inhibition of NEK5 (unknown origin) at 1 uM by Ambit Kinomescan binding assay relative to control; values are per cent of control.
In experiment [9] the target is Phosphatidylinositol 4,5-bisphosphate 3-kinase catalytic subunit alpha isoform (Homo sapiens) (UniProt P42336). Description: Inhibition of PIK3CA (unknown origin) at 10 uM by Ambit Kinomescan binding assay.
Experiment [10] concerns the target Muscle, skeletal receptor tyrosine-protein kinase (Homo sapiens) (UniProt O15146). The experiment can be described thus: Inhibition of MUSK (unknown origin) at 10 uM by Ambit Kinomescan binding assay relative to control; values are per cent of control.
Experiment [11] deals with 5'-AMP-activated protein kinase catalytic subunit alpha-2 (Homo sapiens) (UniProt P54646). The experiment can be described thus: Inhibition of AMPK-alpha2 (unknown origin) at 10 uM by Ambit Kinomescan binding assay.
The target of experiment [12] is PKC alpha and beta-2 (Homo sapiens) (UniProt P17252+P05771). Description: Inhibition of PKCalpha/beta K2 labeling site in human Huh-7 cells at 1 uM by KiNativ Profiling analysis relative to control. Type of experiment: cell-based.
Experiment [13] concerns the target Myosin light chain kinase, smooth muscle (Homo sapiens) (UniProt Q15746). The experiment can be described thus: Inhibition of MYLK (unknown origin) at 10 uM by Ambit Kinomescan binding assay. In a few lines:
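In vitro ATP-site competition binding assay against a panel of over 420 kinases (KinomeScan), with compound tested at 10 or 1 μM.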

The target of experiment [14] is T2, Mitogen-activated protein kinase kinase kinase 3 (Homo sapiens) (UniProt Q99759).
T2 sequence (whole entry): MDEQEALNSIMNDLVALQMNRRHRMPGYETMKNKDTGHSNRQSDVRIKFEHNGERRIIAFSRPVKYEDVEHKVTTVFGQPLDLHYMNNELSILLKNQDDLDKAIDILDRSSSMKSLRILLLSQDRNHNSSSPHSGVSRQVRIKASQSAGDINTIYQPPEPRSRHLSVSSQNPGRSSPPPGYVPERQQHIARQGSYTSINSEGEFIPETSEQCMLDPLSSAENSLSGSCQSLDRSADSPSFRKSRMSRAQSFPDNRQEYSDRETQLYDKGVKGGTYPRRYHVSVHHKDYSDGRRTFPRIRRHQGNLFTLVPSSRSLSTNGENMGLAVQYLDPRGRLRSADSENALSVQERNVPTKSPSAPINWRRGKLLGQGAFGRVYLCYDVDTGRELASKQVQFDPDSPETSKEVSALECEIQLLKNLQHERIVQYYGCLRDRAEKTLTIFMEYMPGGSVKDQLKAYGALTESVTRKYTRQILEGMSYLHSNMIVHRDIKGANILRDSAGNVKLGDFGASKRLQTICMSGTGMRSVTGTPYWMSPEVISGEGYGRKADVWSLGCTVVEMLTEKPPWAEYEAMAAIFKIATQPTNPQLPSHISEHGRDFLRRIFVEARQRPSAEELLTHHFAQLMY
The experiment can be described thus: Inhibition of MAP3K3 Lys2 labeling site in human A-375 cells at 0.05 uM by KiNativ Profiling analysis relative to control. Type of experiment: cell-based.

Molecules are shown by their SMILES. The source made the active and inactive calls. The calls are words filed in the database; no cut-off is given here.

Sequence of Serine/threonine-protein kinase Nek5 (Homo sapiens) (Q6P3R8 whole entry, canonical isoform): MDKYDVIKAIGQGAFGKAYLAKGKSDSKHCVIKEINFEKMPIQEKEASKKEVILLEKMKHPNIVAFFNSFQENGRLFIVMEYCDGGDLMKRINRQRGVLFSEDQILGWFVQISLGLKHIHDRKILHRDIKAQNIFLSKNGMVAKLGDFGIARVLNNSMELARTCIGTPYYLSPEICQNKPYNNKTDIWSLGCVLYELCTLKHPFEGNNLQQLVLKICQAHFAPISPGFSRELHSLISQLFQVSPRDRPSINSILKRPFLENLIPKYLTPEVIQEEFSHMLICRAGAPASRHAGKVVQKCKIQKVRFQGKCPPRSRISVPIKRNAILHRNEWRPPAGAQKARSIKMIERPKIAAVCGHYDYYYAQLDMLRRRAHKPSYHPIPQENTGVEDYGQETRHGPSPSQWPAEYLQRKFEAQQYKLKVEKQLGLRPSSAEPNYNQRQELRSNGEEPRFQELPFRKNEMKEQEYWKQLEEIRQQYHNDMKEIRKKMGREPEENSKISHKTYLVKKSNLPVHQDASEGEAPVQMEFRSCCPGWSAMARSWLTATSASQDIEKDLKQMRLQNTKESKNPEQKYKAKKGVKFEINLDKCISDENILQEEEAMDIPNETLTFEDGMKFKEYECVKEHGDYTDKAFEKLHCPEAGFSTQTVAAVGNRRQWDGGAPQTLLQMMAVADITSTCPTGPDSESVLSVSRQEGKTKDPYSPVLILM
Sequence of PKC alpha and beta-2 (Homo sapiens) (P05771 whole entry, looked up): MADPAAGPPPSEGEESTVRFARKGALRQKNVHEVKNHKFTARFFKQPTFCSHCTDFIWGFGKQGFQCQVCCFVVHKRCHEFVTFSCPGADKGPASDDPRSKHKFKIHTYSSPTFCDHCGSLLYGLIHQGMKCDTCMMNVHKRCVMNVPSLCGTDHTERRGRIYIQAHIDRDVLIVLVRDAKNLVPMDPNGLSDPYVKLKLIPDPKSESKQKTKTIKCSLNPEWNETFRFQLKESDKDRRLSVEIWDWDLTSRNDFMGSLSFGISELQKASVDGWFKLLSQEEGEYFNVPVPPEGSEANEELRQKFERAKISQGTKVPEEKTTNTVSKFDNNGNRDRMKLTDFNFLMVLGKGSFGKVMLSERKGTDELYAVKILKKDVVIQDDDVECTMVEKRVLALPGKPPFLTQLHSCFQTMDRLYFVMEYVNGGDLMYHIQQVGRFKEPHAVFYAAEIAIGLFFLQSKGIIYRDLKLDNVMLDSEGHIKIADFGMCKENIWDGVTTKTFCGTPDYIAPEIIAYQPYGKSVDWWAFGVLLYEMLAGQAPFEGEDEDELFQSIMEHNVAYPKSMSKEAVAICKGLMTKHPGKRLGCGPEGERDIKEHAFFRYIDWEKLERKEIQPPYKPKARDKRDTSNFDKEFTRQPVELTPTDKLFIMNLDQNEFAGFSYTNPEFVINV
Sequence of Muscle, skeletal receptor tyrosine-protein kinase (Homo sapiens) (O15146 whole entry): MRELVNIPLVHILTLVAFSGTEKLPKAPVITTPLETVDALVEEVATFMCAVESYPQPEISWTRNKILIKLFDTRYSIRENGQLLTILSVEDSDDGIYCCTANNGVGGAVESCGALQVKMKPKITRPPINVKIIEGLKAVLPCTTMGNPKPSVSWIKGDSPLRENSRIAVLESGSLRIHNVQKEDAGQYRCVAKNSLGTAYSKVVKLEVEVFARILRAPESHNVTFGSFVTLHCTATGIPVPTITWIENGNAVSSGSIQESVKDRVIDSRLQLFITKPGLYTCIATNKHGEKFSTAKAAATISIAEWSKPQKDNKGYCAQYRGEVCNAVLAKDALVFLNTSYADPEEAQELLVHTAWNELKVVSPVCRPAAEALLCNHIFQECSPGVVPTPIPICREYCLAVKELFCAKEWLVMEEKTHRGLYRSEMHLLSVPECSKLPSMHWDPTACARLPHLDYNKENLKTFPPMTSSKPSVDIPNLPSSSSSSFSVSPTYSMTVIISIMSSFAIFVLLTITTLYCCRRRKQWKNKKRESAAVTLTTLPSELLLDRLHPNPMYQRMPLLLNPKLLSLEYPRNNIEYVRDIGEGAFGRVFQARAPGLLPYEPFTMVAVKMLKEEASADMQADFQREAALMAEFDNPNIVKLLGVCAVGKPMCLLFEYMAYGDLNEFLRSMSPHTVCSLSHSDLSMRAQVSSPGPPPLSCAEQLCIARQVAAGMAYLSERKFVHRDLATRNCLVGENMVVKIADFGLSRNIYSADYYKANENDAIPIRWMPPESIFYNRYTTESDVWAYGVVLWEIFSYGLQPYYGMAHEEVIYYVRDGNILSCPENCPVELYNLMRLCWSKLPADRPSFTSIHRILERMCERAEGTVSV
Sequence of Phosphatidylinositol 4,5-bisphosphate 3-kinase catalytic subunit alpha isoform (Homo sapiens) (P42336 whole entry, canonical isoform): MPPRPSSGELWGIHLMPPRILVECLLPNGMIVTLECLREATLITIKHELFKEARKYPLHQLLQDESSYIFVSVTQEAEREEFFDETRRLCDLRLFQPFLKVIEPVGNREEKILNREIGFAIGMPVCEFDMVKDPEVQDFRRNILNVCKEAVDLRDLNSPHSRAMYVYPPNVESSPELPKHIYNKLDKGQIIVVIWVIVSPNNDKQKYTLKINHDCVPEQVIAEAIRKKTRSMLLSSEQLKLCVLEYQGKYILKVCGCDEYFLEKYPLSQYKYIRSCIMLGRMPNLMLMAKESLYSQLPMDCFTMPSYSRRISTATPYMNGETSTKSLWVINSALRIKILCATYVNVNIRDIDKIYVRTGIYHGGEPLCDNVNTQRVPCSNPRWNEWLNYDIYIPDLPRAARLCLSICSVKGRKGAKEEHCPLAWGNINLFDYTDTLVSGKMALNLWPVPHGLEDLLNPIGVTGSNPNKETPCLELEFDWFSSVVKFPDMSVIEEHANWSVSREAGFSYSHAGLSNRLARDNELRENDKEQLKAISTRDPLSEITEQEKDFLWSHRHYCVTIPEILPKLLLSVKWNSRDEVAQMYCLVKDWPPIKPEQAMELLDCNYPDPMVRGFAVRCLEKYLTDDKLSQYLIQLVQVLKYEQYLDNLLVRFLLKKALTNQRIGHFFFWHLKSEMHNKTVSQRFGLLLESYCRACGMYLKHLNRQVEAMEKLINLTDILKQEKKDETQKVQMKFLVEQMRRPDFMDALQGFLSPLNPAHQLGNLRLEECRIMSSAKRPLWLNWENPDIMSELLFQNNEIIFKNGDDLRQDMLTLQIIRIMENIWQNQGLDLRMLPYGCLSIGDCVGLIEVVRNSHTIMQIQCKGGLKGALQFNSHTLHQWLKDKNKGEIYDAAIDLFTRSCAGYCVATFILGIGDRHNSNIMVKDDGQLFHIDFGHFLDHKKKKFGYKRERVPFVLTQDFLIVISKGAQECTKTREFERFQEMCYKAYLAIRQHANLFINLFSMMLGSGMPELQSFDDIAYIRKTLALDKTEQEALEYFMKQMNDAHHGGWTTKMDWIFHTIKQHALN
Sequence of Protein kinase C eta type (Homo sapiens) (P24723 whole entry): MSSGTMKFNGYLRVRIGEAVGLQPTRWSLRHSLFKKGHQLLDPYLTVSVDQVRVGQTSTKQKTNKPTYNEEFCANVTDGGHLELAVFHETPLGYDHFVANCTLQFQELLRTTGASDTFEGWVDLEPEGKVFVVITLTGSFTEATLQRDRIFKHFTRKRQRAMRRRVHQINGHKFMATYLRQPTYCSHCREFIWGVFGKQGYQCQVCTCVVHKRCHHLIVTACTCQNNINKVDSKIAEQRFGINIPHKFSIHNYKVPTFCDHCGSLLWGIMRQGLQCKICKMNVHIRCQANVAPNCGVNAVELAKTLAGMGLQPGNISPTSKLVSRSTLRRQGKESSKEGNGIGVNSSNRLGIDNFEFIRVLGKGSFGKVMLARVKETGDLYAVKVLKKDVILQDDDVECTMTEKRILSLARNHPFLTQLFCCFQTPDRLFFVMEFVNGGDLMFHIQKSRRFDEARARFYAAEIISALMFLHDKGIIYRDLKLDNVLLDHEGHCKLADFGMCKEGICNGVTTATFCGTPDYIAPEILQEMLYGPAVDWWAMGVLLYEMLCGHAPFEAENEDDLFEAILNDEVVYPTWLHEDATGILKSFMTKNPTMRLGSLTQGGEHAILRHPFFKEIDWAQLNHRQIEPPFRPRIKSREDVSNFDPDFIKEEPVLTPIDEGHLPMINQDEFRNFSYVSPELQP

As to `CNc1cc(Oc2cc(C(=O)Nc3cc(N4CCN(C)CC4)cc(C(F)(F)F)c3)ccc2C)ncn1`, the figures for the inhibition in experiment [1], in experiment [2] and in experiment [3] were -8.6%, 12.4% and 43.4%, respectively.
Take `CCN1CCN(Cc2ccc(NC(=O)c3ccc(C)c(/C=C/c4cnc5[nH]ccc5c4OC)c3)cc2C(F)(F)F)CC1`: the residual activity in experiment [4] worked out at 74%; in experiment [7], 100%; in [8], 47%. For the same compound, the inhibition in experiment [5] came out at 1.4%; in experiment [6] it was 100%.
As for `CCN1CCN(Cc2ccc(NC(=O)c3ccc(C)c(Oc4ccnc5[nH]ccc45)c3)cc2C(F)(F)F)CC1`, the inhibition entry in experiment [9], in experiment [11] and in experiment [13] was “inactive” in each case. Moreover, the % of control in experiment [10] is 0.2%. Further, the inhibition stood at 8.8% in [12] and 7.6% in experiment [14].

In general, inhibition refers to the change of the read-out against control, counted positive when it falls. The residual activity is the activity still measured, relative to the control. The low end stands for a large loss of activity, the high end for a small loss of activity.
